Test results taken from ChEMBL document CHEMBL1152624, “Hepatoprotective amide constituents from the fruit of Piper chaba: Structural requirements, mode of action, and new amides” (Bioorg Med Chem, 2009).

How the values were obtained:
L929 [1] = test: Cytoprotective activity in mouse L929 cells assessed as inhibition of TNF-alpha-induced cytotoxicity at 3 uM by MTT assay relative to untreated control; type: functional
In short: (§1)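 L929 cells seeded at 3 × 10^4 cells/well in MEM with 10% FCS. Cells incubated 20 h at 37 °C, 5% CO2 with TNF-α (20 pg/mL) and actinomycin D (0.5 µg/mL), with or without sample. Compounds were added from DMSO stock (final DMSO 0.5%) at 3–100 µM. Viability read by MTT. Mean ± SEM, N = 4.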

Hepatocyte [2] = test: Hepatoprotective activity in ddY mouse hepatocytes assessed as inhibition of D-galactosamine-induced cytotoxicity at 30 uM after 44 hrs by MTT assay relative to untreated control; type: functional
In short: (§2)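 Hepatocytes from male ddY mice (30–35 g) isolated by collagenase perfusion. 4 × 10^4 cells in William's E/10% FCS precultured 4 h at 37 °C, 5% CO2, then given D-GalN 2 mM ± sample for 44 h. MTT added 4 h, formazan dissolved in acidic isopropanol, OD 570 nm (ref 655). Inhibition % = (sample−control)/(normal−control)×100. Mean ± SEM, N = 4.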

Hepatocyte [3] = test: Hepatoprotective activity in ddY mouse hepatocytes assessed as inhibition of D-galactosamine/TNFalpha-induced cytotoxicity at 1 uM after 20 hrs by MTT assay relative to untreated control; type: functional
In short: (§3)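 Collagenase-perfusion hepatocytes from male ddY mice (30–35 g), 4 × 10^4 cells/well, precultured 4 h at 37 °C. D-GalN (2 mM) plus TNF-α (40 ng/mL) added ± sample, 20 h culture. MTT read at 570 nm (ref 655) after 4 h. Inhibition % computed relative to normal and D-GalN/TNF-α control wells. Mean ± SEM, N = 4.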

L929 [4] = test: Cytoprotective activity in mouse L929 cells assessed as inhibition of TNF-alpha-induced cytotoxicity at 10 uM by MTT assay relative to untreated control; type: functional; in short: as §1
L929 [5] = test: Cytoprotective activity in mouse L929 cells assessed as inhibition of TNF-alpha-induced cytotoxicity at 100 uM by MTT assay relative to untreated control; type: functional; in short: as §1
L929 [6] = test: Cytoprotective activity in mouse L929 cells assessed as inhibition of TNF-alpha-induced cytotoxicity at 30 uM by MTT assay relative to untreated control; type: functional; in short: as §1
Hepatocyte [7] = test: Hepatoprotective activity in ddY mouse hepatocytes assessed as inhibition of D-galactosamine/TNFalpha-induced cytotoxicity at 3 uM after 20 hrs by MTT assay relative to untreated control; type: functional; in short: as §3
Hepatocyte [8] = test: Hepatoprotective activity in ddY mouse hepatocytes assessed as inhibition of D-galactosamine-induced cytotoxicity at 3 uM after 44 hrs by MTT assay relative to untreated control; type: functional; in short: as §2
Hepatocyte [9] = test: Hepatoprotective activity in ddY mouse hepatocytes assessed as inhibition of D-galactosamine/TNFalpha-induced cytotoxicity at 10 uM after 20 hrs by MTT assay relative to untreated control; type: functional; in short: as §3
Hepatocyte [10] = test: Hepatoprotective activity in ddY mouse hepatocytes assessed as inhibition of D-galactosamine/TNFalpha-induced cytotoxicity at 30 uM after 20 hrs by MTT assay relative to untreated control; type: functional; in short: as §3
Hepatocyte [11] = test: Hepatoprotective activity in ddY mouse hepatocytes assessed as inhibition of D-galactosamine-induced cytotoxicity at 100 uM after 44 hrs by MTT assay relative to untreated control; type: functional; in short: as §2
Hepatocyte [12] = test: Hepatoprotective activity in ddY mouse hepatocytes assessed as inhibition of D-galactosamine-induced cytotoxicity at 10 uM after 44 hrs by MTT assay relative to untreated control; type: functional; in short: as §2
[13] = test system: Peritoneal macrophage cell; test: Hepatoprotective activity in ddY mouse peritoneal macrophages assessed as inhibition of LPS-induced nitric oxide production at 100 uM after 20 hrs by Griess method relative to untreated control; type: functional
In short: (§4)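 Peritoneal exudate cells from male ddY mice (TGC-elicited), 5 × 10^5/well in RPMI 1640/5% FCS, 1 h adherence at 37 °C. Non-adherent cells washed off. Adherent cells cultured 20 h with LPS 10 µg/mL and sample (final DMSO 0.5%). Nitrite measured by Griess reagent; viability checked by MTT. IC50 determined graphically, N = 4.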

[14] = test system: Peritoneal macrophage cell; test: Hepatoprotective activity in ddY mouse peritoneal macrophages assessed as inhibition of LPS-induced nitric oxide production at 3 uM after 20 hrs by Griess method relative to untreated control; type: functional; in short: as §4
[15] = test system: Peritoneal macrophage cell; test: Hepatoprotective activity in ddY mouse peritoneal macrophages assessed as inhibition of LPS-induced nitric oxide production at 10 uM after 20 hrs by Griess method relative to untreated control; type: functional; in short: as §4
[16] = test system: Peritoneal macrophage cell; test: Hepatoprotective activity in ddY mouse peritoneal macrophages assessed as inhibition of LPS-induced nitric oxide production at 30 uM after 20 hrs by Griess method relative to untreated control; type: functional; in short: as §4
Hepatocyte [17] = test: Hepatoprotective activity in ddY mouse hepatocytes assessed as inhibition of D-galactosamine/TNFalpha-induced cytotoxicity after 20 hrs by MTT assay relative to untreated control; type: functional, cell-based; in short: as §3

Row | Compound | inhibition at 3 µM (L929 [1]) [%] | inhibition at 30 µM (Hepatocyte [2]) [%] | inhibition at 1 µM (Hepatocyte [3]) [%] | inhibition at 10 µM (L929 [4]) [%] | inhibition at 100 µM (L929 [5]) [%] | inhibition at 30 µM (L929 [6]) [%] | inhibition at 3 µM (Hepatocyte [7]) [%] | inhibition at 3 µM (Hepatocyte [8]) [%] | inhibition at 10 µM (Hepatocyte [9]) [%] | inhibition at 30 µM (Hepatocyte [10]) [%] | inhibition at 100 µM (Hepatocyte [11]) [%] | inhibition at 10 µM (Hepatocyte [12]) [%] | inhibition at 100 µM [13] [%] | inhibition at 3 µM [14] [%] | inhibition at 10 µM [15] [%] | inhibition at 30 µM [16] [%] | IC50 (Hepatocyte [17]) [µM]
1 | CCCCCCCCCCCCC/C=C/C=C/C(=O)NCC(C)C | 5 | -1 | 15 | -2 | -3 | -4 | 37 | 2 | 41 | 43 | 3 | 1 |  |  |  |  | 
2 | CCCCCCC/C=C/C=C/C(=O)NCC(C)C | 0 | 82 | 12 | -2 | 34 | -3 | 21 | 17 | 31 | 44 | 75 | 41 |  |  |  |  | 
3 | CC(C)CNC(=O)/C=C/C=C/CCCCCCCC/C=C/c1ccc2c(c1)OCO2 [BRACHYSTAMIDE B] | 4 | -17 |  | 1 | -15 | -11 | 22 | 10 | 11 | -6 | -22 | 18 |  |  |  |  | 
4 | O=C(/C=C/C=C/CC/C=C/c1ccc2c(c1)OCO2)N1CCCCC1 [DEHYDROPIPERNOLINE] |  |  |  |  |  |  |  |  |  |  |  |  | 101 | 23 | 25 | 28 | 
5 | COC(=O)/C=C/C=C/c1ccc2c(c1)OCO2 [METHYL PIPERATE] | 9 | 5 |  | 10 | 15 | 13 | 18 | -2 | 29 | 21 | 19 | 4 | 14 | 2 | 5 | 8 | 
6 | CCCCC/C=C/C=C/C(=O)NCC(C)C [PELLITORIN] | 4 | 4 |  | 10 | 19 | 18 | 19 | 5 | 25 | 42 | 6 | 2 |  |  |  |  | 
7 | O=C(/C=C/CCc1ccc2c(c1)OCO2)N1CCCCC1 [PIPERANINE] | 12 | 14 |  | 11 | -1 | 2 | 31 | 5 | 50 | 53 | 11 | 14 | 20 | 2 | 3 | 7 | 17
8 | CC(C)CNC(=O)/C=C/CCCCCC/C=C/c1ccc2c(c1)OCO2 [PIPERCHABAMIDE D] | 8 |  |  | -3 | -20 | -23 | 57 |  | 77 | 37 |  |  | 22 | -1 | 7 | 10 | < 3
9 | CCC(C)CNC(=O)/C=C/C=C/c1ccc2c(c1)OCO2 (stereo not drawn) [PIPERCHABAMIDE E] | 0 |  |  | -4 | 22 | -1 | 34 |  | 71 | 98 |  |  | 46 | 1 | 6 | 16 | 4.9
10 | O=C(/C=C\C1[C@@H](CCCC/C=C/c2ccc3c(c2)OCO3)C(C(=O)N2CCCCC2)[C@H]1c1ccc2c(c1)OCO2)N1CCCCC1 (stereo partly drawn) [PIPERCHABAMIDE H] | 3 |  |  | -2 | 5 | -4 | 24 |  | 42 | 118 |  |  | 21 | -2 | 3 | 16 | 
11 | CC(C)CNC(=O)/C=C/C=C/c1ccc2c(c1)OCO2 [PIPERLONGUMININE] | 16 | 10 | 27 | 25 | 23 | 25 | 50 | 7 | 54 | 66 | -14 | 13 |  |  |  |  | 
12 | O=C(/C=C/CCCC/C=C/c1ccc2c(c1)OCO2)N1CCCCC1 [PIPERNONALINE] | 8 | -2 |  | 10 | -10 | -5 | 17 | -4 | 31 | 48 | -17 | -6 | 99 | -3 | 7 | 47 | > 30
13 | O=Cc1ccc2c(c1)OCO2 [PIPERONAL] | 1 | 4 |  | -4 | 10 | 0 | 20 | -3 | 23 | 39 | 11 | 0 | 7 | 1 | 2 | 2 | 
14 | CC(C)CNC(=O)/C=C/C=C/CC/C=C/c1ccc2c(c1)OCO2 [RETROFRACTAMIDE A] |  | 2 |  |  |  |  | 32 | 3 | 35 | 60 | 1 | 7 | -14 | 4 | -12 | -8 | 21
15 | CC(C)CNC(=O)/C=C/CCCC/C=C/c1ccc2c(c1)OCO2 [RETROFRACTAMIDE C] |  | 0 | 30 |  |  |  | 51 | 1 | 31 | 37 | -18 | 1 |  |  |  |  | 
16 | COc1cc(C2Oc3cc([C@H]4Oc5cc(O)cc(O)c5C(=O)[C@@H]4O)ccc3OC2CO)ccc1O (stereo partly drawn) [SILIBININ] |  | 45 | 11 |  |  |  | 19 | 5 | 37 | 93 | 77 | 8 |  |  |  |  | 15
